Active and inactive are the calls of the source. The rule behind the calls is not given here.
Tests used:
HCT-116 [1] = assay: Induction of apoptosis in human HCT116 cells assessed as late apoptotic cells level at 3 uM after 24 hrs by annexin V-FITC/propidium iodide staining based flow cytometry (reference value: 3.08%); type: functional
How it was run: (§1)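 HCT-116 cells were seeded at 1.5 × 10⁵ per well, grown 24 h, then treated 24 h; vehicle control was 0.5% DMSO. Cells were stained with an Annexin V-FITC/PI kit and analysed by flow cytometry. Q4 = early apoptotic, Q2 = late apoptotic; apoptosis rate = Q2 + Q4. Means of three independent experiments.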

HCT-116 [2] = assay: Induction of chromatin condensation in human HCT116 cells at 0. 1 to 10 uM after 24 hrs by Hoechst staining based fluorescent microscopy; type: functional, cell-based
How it was run: (§2)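 HCT-116 cells (15,000 per well) were grown 24 h, then exposed to 0.1, 1 or 10 µM for 24 h; vehicle control was 0.5% DMSO. Cells were photographed under phase-contrast microscopy, then stained with Hoechst 33258 for 0.5 h at 37 °C, washed with PBS and viewed by fluorescence microscopy.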

HCT-116 [3] = assay: Induction of apoptosis in human HCT116 cells assessed as late apoptotic cells level at 1 uM after 24 hrs by annexin V-FITC/propidium iodide staining based flow cytometry (reference value: 3.08%); type: functional; how it was run: as §1
[4] = Antiproliferative activity against human HCT116 cells after 72 hrs by MTT assay; type: functional, cell-based; conditions: HCT-116, 72 h
How it was run: (§3)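 MTT: cells seeded at 1500–4000 per well, grown 24 h, then given serial dilutions (1% DMSO final) for 72 h at 37 °C. MTT was added for 4 h, formazan dissolved in DMSO and absorbance read at 490 nm. Three separate experiments in triplicate; IC50 is the concentration giving 50% cell death versus control.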

HCT-116 [5] = assay: Induction of cellular morphological changes in human HCT116 cells assessed as induction of fragmentation at 1 and 10 uM after 24 hrs by Hoechst staining based phase contrast microscopy; type: functional, cell-based; how it was run: as §2
CCRF S-180 [6] = assay: Antitumor activity against mouse S180 cells homografted in mouse assessed as reduction tumor weight at 30 mg/kg, po once daily for 8 days; type: functional; conditions: CCRF S-180, 192 h
How it was run: (§4)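 Mice (19.6 g average) had 3 × 10⁶ S180 cells injected subcutaneously into the flank and were randomized into three groups of 8. From the next day they received compound in NMP/PEG400/H2O (1:8:1) orally once daily for 8 days, or solvent alone. Body weights were recorded daily. On Day 9 tumors and bodies were weighed and tumor-weight inhibitory ratios calculated.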

HCT-116 [7] = assay: Induction of nuclear fragmentation in human HCT116 cells at 0. 1 to 10 uM after 24 hrs by Hoechst staining based fluorescent microscopy; type: functional, cell-based; how it was run: as §2
[8] = molecular target: PI3-kinase p110-delta/p85-alpha (Homo sapiens, UniProt O00329); assay: Inhibition of p110delta/p85alpha (unknown origin) using L-alpha-phosphatidylinositol incubated for 40 mins by ADP depletion detection based luciferase assay; type: protein-complex assay
[9] = Antiproliferative activity against human U87MG cells after 72 hrs by MTT assay; type: functional, cell-based, U-87MG ATCC; conditions: U-87 MG; how it was run: as §3
HCT-116 [10] = assay: Induction of cellular morphological changes in human HCT116 cells assessed as induction of cell shrinking at 1 and 10 uM after 24 hrs by Hoechst staining based phase contrast microscopy; type: functional; how it was run: as §2
Mus musculus [11] = assay: Toxicity in mouse homografted with mouse S180 cells assessed as effect on body weight at 15 mg/kg, po once daily for 8 days; type: organism-based, CCRF S-180; parameters: dose 15 mg/kg, route oral; conditions: in vivo, 192 h; how it was run: as §4
[12] = molecular target: PI3-kinase subunit gamma/Phosphoinositide 3-kinase regulatory subunit 5 (Homo sapiens, UniProt P48736); assay: Inhibition of p110gamma/PIK3R5 (unknown origin) using L-alpha-phosphatidylinositol incubated for 40 mins by ADP depletion detection based luciferase assay; type: protein-complex assay
Chain of PI3-kinase subunit gamma/Phosphoinositide 3-kinase regulatory subunit 5 (P48736 whole entry): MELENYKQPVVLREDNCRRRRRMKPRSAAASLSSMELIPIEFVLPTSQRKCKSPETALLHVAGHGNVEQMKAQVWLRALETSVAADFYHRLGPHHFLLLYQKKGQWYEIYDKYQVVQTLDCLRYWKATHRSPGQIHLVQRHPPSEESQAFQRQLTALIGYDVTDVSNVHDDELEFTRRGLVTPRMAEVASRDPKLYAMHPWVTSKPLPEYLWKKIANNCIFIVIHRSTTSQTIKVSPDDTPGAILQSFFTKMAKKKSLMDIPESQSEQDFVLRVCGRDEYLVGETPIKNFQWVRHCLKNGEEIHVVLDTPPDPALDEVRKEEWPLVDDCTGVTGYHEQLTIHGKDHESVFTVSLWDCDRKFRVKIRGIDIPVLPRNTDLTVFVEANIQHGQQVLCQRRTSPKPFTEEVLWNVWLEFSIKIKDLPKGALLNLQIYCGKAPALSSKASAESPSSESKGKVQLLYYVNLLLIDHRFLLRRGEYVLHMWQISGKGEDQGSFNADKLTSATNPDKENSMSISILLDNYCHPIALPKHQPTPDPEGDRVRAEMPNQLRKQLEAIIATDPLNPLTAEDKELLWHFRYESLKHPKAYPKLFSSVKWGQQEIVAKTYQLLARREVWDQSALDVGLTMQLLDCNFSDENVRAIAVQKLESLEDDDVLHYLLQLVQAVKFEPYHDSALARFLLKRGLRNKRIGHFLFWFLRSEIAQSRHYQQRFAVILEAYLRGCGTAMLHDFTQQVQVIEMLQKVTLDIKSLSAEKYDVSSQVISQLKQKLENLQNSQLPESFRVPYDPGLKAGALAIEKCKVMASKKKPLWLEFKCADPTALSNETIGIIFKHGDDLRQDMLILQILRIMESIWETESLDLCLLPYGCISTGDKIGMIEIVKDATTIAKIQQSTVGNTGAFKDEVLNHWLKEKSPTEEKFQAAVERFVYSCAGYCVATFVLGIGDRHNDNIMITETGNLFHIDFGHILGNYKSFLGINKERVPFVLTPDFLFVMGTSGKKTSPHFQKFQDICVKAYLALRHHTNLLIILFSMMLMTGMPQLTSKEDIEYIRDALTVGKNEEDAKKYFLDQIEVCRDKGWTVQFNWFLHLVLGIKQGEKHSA
Chain of PI3-kinase subunit gamma/Phosphoinositide 3-kinase regulatory subunit 5 (Q8WYR1 whole entry, further chain): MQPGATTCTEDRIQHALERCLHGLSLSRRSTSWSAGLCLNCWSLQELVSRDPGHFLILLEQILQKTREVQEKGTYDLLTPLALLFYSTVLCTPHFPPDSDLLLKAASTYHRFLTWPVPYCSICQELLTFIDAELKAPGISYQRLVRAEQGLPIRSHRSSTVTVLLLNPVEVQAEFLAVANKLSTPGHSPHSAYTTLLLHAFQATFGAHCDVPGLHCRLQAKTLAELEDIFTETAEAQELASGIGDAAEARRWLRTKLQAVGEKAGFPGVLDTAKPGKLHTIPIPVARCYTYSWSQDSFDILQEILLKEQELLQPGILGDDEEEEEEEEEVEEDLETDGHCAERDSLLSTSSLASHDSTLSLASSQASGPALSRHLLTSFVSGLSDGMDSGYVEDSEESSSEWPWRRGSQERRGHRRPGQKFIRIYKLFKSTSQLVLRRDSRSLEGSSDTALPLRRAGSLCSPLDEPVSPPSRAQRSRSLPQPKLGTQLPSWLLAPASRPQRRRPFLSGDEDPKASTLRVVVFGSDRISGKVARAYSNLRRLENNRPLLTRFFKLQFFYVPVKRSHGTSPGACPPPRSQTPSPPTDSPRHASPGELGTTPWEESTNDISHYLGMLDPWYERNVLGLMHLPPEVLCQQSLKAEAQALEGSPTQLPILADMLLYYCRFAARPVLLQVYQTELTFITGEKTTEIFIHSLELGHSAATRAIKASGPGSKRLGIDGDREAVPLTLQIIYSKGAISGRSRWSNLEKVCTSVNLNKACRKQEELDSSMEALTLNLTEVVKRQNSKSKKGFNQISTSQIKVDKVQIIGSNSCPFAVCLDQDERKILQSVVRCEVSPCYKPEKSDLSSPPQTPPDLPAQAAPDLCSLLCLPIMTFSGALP

A549 = assay: Antiproliferative activity against human A549 cells after 72 hrs by MTT assay; type: functional, cell-based; conditions: A549, 72 h; how it was run: as §3
HCT-116 [13] = assay: Induction of cellular morphological changes in human HCT116 cells assessed as induction of vacuolization at 1 and 10 uM after 24 hrs by Hoechst staining based phase contrast microscopy; type: functional, cell-based; how it was run: as §2
MCF7 = assay: Antiproliferative activity against human MCF7 cells after 72 hrs by MTT assay; type: functional, cell-based; conditions: MCF7, 72 h; how it was run: as §3
CCRF S-180 [14] = assay: Antitumor activity against mouse S180 cells homografted in mouse assessed as reduction tumor weight at 15 mg/kg, po once daily for 8 days; type: functional; conditions: CCRF S-180, 192 h; how it was run: as §4
PI3K p110 beta/p85 alpha = PI3K p110 beta/p85 alpha (Homo sapiens, UniProt P42338); assay: Inhibition of p110beta/p85alpha (unknown origin) using L-alpha-phosphatidylinositol incubated for 40 mins by ADP depletion detection based luciferase assay; type: protein-complex assay
Chain of PI3K p110 beta/p85 alpha (P27986 whole entry): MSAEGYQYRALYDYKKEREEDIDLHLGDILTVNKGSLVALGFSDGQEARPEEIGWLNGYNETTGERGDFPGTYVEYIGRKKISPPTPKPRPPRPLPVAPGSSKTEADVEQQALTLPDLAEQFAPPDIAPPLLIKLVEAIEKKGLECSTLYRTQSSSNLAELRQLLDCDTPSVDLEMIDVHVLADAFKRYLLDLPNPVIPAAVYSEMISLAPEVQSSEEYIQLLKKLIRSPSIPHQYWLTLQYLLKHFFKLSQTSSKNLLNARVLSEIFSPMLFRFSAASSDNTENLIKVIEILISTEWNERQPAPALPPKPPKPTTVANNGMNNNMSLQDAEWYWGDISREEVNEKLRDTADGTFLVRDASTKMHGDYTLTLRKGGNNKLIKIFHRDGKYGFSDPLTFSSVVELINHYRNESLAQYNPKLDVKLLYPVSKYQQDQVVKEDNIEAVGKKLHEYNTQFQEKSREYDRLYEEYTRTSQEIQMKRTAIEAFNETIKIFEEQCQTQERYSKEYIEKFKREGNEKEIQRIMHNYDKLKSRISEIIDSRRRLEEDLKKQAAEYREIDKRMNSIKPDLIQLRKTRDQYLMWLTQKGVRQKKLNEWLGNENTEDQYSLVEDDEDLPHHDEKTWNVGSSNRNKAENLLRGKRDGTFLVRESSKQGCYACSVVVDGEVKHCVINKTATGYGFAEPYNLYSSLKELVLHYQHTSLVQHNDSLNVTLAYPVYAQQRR
Chain of PI3K p110 beta/p85 alpha (P42338 whole entry): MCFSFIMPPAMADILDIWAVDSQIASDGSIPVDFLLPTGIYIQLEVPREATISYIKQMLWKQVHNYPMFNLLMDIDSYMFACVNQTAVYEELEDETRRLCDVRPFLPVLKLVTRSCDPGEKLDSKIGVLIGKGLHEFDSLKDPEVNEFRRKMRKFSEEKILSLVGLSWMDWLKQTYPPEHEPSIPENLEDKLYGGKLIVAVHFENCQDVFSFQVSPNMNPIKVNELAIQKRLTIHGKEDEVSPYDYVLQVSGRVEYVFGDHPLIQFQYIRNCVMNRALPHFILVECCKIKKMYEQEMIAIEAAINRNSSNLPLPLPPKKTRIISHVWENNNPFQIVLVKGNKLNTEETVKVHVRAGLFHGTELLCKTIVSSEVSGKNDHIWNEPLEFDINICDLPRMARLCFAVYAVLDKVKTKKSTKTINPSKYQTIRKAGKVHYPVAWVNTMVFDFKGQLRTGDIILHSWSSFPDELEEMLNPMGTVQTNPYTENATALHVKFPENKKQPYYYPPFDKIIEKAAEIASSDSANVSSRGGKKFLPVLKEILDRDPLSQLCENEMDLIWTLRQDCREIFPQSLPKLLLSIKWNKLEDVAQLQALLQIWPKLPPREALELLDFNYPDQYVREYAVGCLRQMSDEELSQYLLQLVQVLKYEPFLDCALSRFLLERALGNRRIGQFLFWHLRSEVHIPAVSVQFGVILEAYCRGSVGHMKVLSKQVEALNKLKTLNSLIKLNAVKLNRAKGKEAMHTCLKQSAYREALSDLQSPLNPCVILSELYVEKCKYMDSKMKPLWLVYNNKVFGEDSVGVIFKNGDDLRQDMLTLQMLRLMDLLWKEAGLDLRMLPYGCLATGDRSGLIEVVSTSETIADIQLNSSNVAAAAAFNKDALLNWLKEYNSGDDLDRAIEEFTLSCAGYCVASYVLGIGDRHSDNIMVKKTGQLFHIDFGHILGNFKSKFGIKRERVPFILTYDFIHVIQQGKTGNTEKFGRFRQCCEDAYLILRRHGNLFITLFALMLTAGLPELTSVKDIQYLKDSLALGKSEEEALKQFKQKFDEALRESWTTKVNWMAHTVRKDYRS

HCT-116 [15] = assay: Induction of cell cycle arrest in human HCT116 cells assessed as accumulation at S phase at 3 uM after 24 hrs by propidium iodide staining based flow cytometry (reference value: 38.71%); type: functional
HCT-116 [16] = assay: Induction of cell cycle arrest in human HCT116 cells assessed as accumulation at G0/G1 phase at 3 uM after 24 hrs by propidium iodide staining based flow cytometry (reference value: 48.31%); type: functional
HCT-116 [17] = assay: Induction of apoptosis in human HCT116 cells assessed as early apoptotic cells level at 3 uM after 24 hrs by annexin V-FITC/propidium iodide staining based flow cytometry (reference value: 4.36%); type: functional; how it was run: as §1
HCT-116 [18] = assay: Induction of apoptosis in human HCT116 cells at 1 uM after 24 hrs by annexin V-FITC/propidium iodide staining based flow cytometry; type: functional; how it was run: as §1
Mus musculus [19] = assay: Toxicity in mouse homografted with mouse S180 cells assessed as effect on body weight at 30 mg/kg, po once daily for 8 days; type: organism-based, CCRF S-180; parameters: dose 30 mg/kg, route oral; conditions: in vivo, 192 h; how it was run: as §4
HCT-116 [20] = assay: Induction of apoptosis in human HCT116 cells at 3 uM after 24 hrs by annexin V-FITC/propidium iodide staining based flow cytometry; type: functional; how it was run: as §1
[21] = molecular target: PI3-kinase p110-alpha/p85-alpha (Homo sapiens, UniProt P42336); assay: Inhibition of p110alpha/p85alpha (unknown origin) using L-alpha-phosphatidylinositol incubated for 40 mins by ADP depletion detection based luciferase assay; type: protein-complex assay
Chain of PI3-kinase p110-alpha/p85-alpha (P27986 whole entry): as the sequence (P27986 whole entry) above
Chain of PI3-kinase p110-alpha/p85-alpha (P42336 whole entry): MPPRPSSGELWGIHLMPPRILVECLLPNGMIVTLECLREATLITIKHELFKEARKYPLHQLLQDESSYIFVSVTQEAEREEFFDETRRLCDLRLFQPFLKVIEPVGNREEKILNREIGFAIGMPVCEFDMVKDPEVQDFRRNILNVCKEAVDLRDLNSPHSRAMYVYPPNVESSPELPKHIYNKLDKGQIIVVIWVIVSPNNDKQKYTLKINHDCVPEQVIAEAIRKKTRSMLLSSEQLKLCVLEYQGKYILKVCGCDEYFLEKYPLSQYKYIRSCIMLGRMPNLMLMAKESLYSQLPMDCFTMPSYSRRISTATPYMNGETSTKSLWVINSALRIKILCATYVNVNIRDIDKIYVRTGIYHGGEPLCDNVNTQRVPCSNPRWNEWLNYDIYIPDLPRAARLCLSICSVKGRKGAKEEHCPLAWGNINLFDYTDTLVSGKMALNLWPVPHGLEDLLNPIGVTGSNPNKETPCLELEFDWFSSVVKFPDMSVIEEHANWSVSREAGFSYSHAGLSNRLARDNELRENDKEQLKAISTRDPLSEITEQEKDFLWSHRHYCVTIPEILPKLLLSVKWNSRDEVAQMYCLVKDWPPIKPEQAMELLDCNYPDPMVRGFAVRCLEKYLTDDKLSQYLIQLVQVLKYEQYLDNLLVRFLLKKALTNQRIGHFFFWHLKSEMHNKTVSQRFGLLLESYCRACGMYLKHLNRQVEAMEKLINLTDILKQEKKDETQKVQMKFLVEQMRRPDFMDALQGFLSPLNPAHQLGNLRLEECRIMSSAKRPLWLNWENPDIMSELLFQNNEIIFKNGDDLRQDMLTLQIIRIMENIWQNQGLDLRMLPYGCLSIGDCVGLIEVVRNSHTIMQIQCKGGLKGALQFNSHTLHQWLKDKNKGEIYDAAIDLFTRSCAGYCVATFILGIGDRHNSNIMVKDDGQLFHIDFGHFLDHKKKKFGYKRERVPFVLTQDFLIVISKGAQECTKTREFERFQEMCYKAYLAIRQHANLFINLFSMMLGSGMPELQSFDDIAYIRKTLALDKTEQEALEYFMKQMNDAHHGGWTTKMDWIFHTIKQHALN

[22] = Inhibition of PI3K-mediated PI3K/Akt/mTOR pathway in human HCT116 cells assessed as reduction in Akt Ser473 phosphorylation at 10 uM incubated for 1 hr by Western blot method; type: cell-based; conditions: HCT-116
How it was run: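 HCT-116 cells were seeded at 5 × 10⁵ per well and grown 16 h at 37 °C, then exposed to 10 µM for 1 h; vehicle control was 0.5% DMSO. Lysates were normalised by BCA, run on 10% SDS-PAGE, transferred to nitrocellulose and probed for AKT and p-Ser473 AKT, with β-actin as loading control. Detection was by chemiluminescence; bands were quantified densitometrically.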

HCT-116 [23] = assay: Induction of apoptosis in human HCT116 cells assessed as early apoptotic cells level at 1 uM after 24 hrs by annexin V-FITC/propidium iodide staining based flow cytometry (reference value: 4.36%); type: functional; how it was run: as §1
HCT-116 [24] = assay: Induction of cell cycle arrest in human HCT116 cells assessed as accumulation at G2/M phase at 3 uM after 24 hrs by propidium iodide staining based flow cytometry (reference value: 12.98%); type: functional

COc1cc2nc(-c3cc(OC(F)(F)F)cc(C(N)=O)c3)nc(N3CCOCC3)c2cc1OC
Activity (HCT-116 [1]): 7.59% | Activity (HCT-116 [2]): Active | Activity (HCT-116 [3]): 6.76% | IC50 [4]: 300 nM | Activity (HCT-116 [5]): Active | inhibition in vivo at 30 mg/kg (CCRF S-180 [6]): 64.2% | Activity (HCT-116 [7]): Active | IC50 [8]: 330 nM | IC50 [9]: 600 nM | Activity (HCT-116 [10]): Active | Activity (Mus musculus [11]): Non-toxic | IC50 [12]: 465 nM | IC50 (A549): 1680 nM | Activity (HCT-116 [13]): Active | IC50 (MCF7): 1090 nM | inhibition in vivo at 15 mg/kg (CCRF S-180 [14]): 49.3% | IC50 (PI3K p110 beta/p85 alpha): 128 nM | Activity (HCT-116 [15]): 20.11% | Activity (HCT-116 [16]): 56.69% | Activity (HCT-116 [17]): 16.25% | Activity (HCT-116 [18]): 22.7% | Activity (Mus musculus [19]): Non-toxic | Activity (HCT-116 [20]): 27.3% | IC50 [21]: 96 nM | inhibition [22]: Active | Activity (HCT-116 [23]): 11.5% | Activity (HCT-116 [24]): 23.19%
